# Measurements taken from ChEMBL document CHEMBL3784931, “Synthesis and evaluation of novel angiotensin II receptor 1 antagonists as anti-hypertension drugs” (Bioorg Med Chem, 2016).
# Molecular target: T1, Type-1 angiotensin II receptor A (Rattus norvegicus, UniProt P25095)
# T1 sequence (P25095 whole entry): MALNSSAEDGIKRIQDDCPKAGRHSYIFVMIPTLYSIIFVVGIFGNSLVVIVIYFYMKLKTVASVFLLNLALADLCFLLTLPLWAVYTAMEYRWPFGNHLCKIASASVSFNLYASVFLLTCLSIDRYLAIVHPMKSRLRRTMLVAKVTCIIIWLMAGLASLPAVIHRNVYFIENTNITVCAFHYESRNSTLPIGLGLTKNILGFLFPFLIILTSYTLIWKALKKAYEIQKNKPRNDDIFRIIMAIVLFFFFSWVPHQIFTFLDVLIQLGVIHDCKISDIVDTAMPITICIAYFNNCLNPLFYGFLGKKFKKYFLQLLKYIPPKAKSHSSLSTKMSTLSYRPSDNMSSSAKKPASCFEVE
# Assay: Displacement of [125I]-Ang II from Angiotensin 2 type-1A receptor in rat vascular smooth muscle cells after 150 mins by gamma counting method
# Method in brief: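 Rat vascular smooth muscle cells (passages 3–6) were seeded at 10⁶ cells/well and grown at 37 °C in 5% CO₂. Nonspecific binding was taken with 1 µM Ang II. Cells were washed three times, lysed 10 min in 0.1 M NaOH, and bound radioactivity was gamma counted.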
structure (smiles),measurement,value
CCCCc1nc(Cl)c(CO)n1Cc1ccc(-c2ccccc2-c2noc(=O)[nH]2)cc1,IC50,5.94 nM
same,Ki,4.3 nM
